Assay outcomes from PubChem BioAssay.
An excerpt weighted towards active compounds, which were near 4.5% of everything screened.
NS3 helicase inh: inhibitors of Hepatitis C virus NS3 helicase; inhibition, % at 10.9 µM; AID 1800; NS3 helicase DNA unwinding, Cy5 molecular beacon fluorescence; actives 0.56% (n = 290,000);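 active means inhibition above the mean of all tested compounds plus 3 SD, set per campaign, cut at about 35% in these data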;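 further: 0% = DMSO wells and 100% = thioflavine S control wells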
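Control set: DMSO versus 110 µM thioflavine S; Material: NS3 helicase fragment of HCV; Measured by: Cy5 fluorescence at 0 and 60 min, beacon hairpin quenching; Read-out basis: percent inhibition from t60/t0 fluorescence ratio; Times: reaction time 60 min, 25 °C; Repeats: single replicate; Compound dosing: single dose, 10.9 µM nominal final, DMSO 0.8% final.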
CHOP inhibitor: blocks CHOP induction under ER stress; CHO-K1 CHOP-promoter luciferase, tunicamycin-induced, 15-18 h; inhibition, % at 10 µM; actives 3.8% (n = 220,000);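 active means compounds that reduced the stress-induced luciferase reporter signal by more than about 70% of percent inhibition, limit read from the data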;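 further: 0% = tunicamycin plus vehicle and 100% = wells without tunicamycin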
p97 inhibitor: blocks human p97 ATPase activity | P55072 | recombinant p97 ATPase, Kinase-Glo ATP luminescence, 3 h | inhibition, % at 8 µM | actives 0.42% (n = 220,000) | AID 1481; in the data active means inhibition above about 15%;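 further: 0% = DMSO vehicle and 100% = wells lacking enzyme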
PfM18AAP inh-1: blocks P. falciparum M18 aspartyl aminopeptidase. inhibition, % at 7.35 µM. actives 1.2% (n = 290,000). AID 1822. recombinant PfM18AAP, H-Glu-NHMec fluorogenic cleavage;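 active means inhibition above the campaign mean inhibition over all tested compounds plus 3 SD, cut at about 28% in these data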;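 further: 0% = plate median of test compound wells and 100% = 2 mM ZnCl2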
CHOP UPR activ: apoptotic UPR (CHOP) activation; CHO-CHOP luciferase reporter, luminescence; percent of tunicamycin response over DMSO baseline; activation, % at 10 µM; actives 0.34% (n = 330,000); AID 449763;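 active means at 10 µM dose, activation of 40% or more, normalized to positive control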;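 further: 100% = tunicamycin at 10 µg/mL and 0% = DMSO alone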
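Evaluation: % reporter activation, DMSO baseline versus tunicamycin full activation; System: CHO-CHOP luciferase reporter cell line; Input: 500 cells/well; Incubation: 6 h compound treatment, 37 °C; Measured by: Steady-Glo luciferase luminescence; Dosing: one dose, 10 µM in 0.5% DMSO; Buffer or medium: F12 medium, 10% FBS; Benchmarks: positive tunicamycin 10 µg/mL, negative DMSO alone.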
XBP1 UPR activ: adaptive UPR (XBP1) activation; activation, % at 20 µM; actives 0.33% (n = 330,000); CHO-XBP1 luciferase reporter, IRE1-XBP1 UPR activation, luminescence; percent of tunicamycin response, DMSO as zero; AID 463104;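 active means versus positive control, 20 µM dose yields 30% or more activation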;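 further: 100% = tunicamycin at 10 µg/mL and 0% = DMSO only wells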
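Material: CHO cell line with stable XBP1 luciferase reporter; buffer or medium: F12 medium containing 10% fetal bovine serum; compound: single point, 20 µM final compound, 1% DMSO; incubation: 6 h treatment, 37 °C; measured by: glow luminescence from Steady-Glo reagent; evaluation: activation, % of tunicamycin; control set: tunicamycin high, DMSO low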
PfM18AAP inh-2: confirmation of Plasmodium falciparum M18 aspartyl aminopeptidase inhibitors. shares compounds with PfM18AAP inh-1. recombinant PfM18AAP, H-Glu-NHMec fluorogenic cleavage. inhibition, % at 7.35 µM. actives 28% (n = 2,400);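 active means mean inhibition over replicate wells above the hit cutoff set for the earlier primary screen, cut at about 29% in these data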;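 further: 0% = median of test compound wells and 100% = 2 mM ZnCl2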
CTSL1 confirm: counter-screen for PFM18AAP inhibitors: confirmation of human cathepsin L inhibitors; inhibition, % at 5.96 µM; shares compounds with PfM18AAP inh-1; purified cathepsin L1, Z-Leu-Arg-MCA fluorescence; 2,400 tested, under 10 active;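 active means average inhibition across replicates above the hit cutoff set in the earlier primary screen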;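 further: 0% = median of test compound wells and 100% = Z-Phe-Ala-diazomethylketone 1 µM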
Target sequence (P07711 whole entry, looked up): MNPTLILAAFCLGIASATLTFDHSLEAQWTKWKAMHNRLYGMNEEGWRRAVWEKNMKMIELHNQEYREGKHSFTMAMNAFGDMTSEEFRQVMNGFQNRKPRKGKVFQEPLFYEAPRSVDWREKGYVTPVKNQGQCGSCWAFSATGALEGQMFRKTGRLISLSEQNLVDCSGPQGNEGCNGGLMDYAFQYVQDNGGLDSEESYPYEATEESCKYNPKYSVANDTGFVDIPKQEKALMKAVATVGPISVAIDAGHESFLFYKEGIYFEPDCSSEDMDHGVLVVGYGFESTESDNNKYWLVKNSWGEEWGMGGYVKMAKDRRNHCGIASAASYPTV
The depositor's hits bear a star; / = no result shown.

SMILES | NS3 helicase inh | CHOP inhibitor | p97 inhibitor | PfM18AAP inh-1 | CHOP UPR activ | XBP1 UPR activ | PfM18AAP inh-2 | CTSL1 confirm
O=C(Nn1cnnc1)c1cc(-c2ccccn2)nc2ccccc12 | 0.1 | 28.0 | 4.7 | 50.5* | -1.4 | 1.5 | 47.5* | -3.9
COc1cccc(OCCCn2cc(/C=C3/C(=N)N4C=C(C)SC4=NC3=O)c3ccccc32)c1 | 6.0 | 12.9 | -1.3 | 2.2 | 1.5 | 1.4 | / | /
CC(=O)Nc1ccc(NCC(=O)c2ccccc2)cc1 | 3.0 | / | / | 34.0* | 3.5 | 1.1 | -34.9 | -0.1
Cc1ccc(S(=O)(=O)N2CCN(CC(=O)N/N=C\c3ccc(O)c(O)c3)CC2)cc1 | -11.6 | 3.1 | 1.5 | 47.8* | -0.8 | 2.2 | 39.7* | -1.6
O=C(CN1CCN(S(=O)(=O)c2ccc(F)cc2)CC1)c1ccc(O)c(O)c1 | 8.1 | -2.3 | 4.0 | 73.0* | 10.1 | 27.0 | 33.9* | 3.6
O=C(O)c1ccc(C2NCC(c3ccccc3Cl)c3c2[nH]c2ccccc32)cc1 (centres undefined) | 9.0 | 5.4 | 2.0 | -5.6 | -2.6 | 2.1 | / | /
CCCCNC(=O)NNc1nc(Cl)cc(C)c1C#N | -2.2 | -5.0 | 0.3 | 53.9* | 1.8 | -6.3 | 44.7* | -0.2
Cc1cc(/C=C2\SC(=O)N(C)C2=O)c(C)n1-c1ccc(O)cc1 | 11.2 | / | / | 33.0* | -0.3 | -6.1 | -47.5 | -2.4
COc1cc(-c2c(C#N)c(N)nc3[nH]c(=S)[nH]c(=O)c23)ccc1O | -1.3 | / | / | 33.3* | 0.0 | -5.3 | 20.8 | 6.7
CCOc1ccc(CC(=O)C2C(=O)CC(C)(C)CC2=O)cc1OCC | -4.6 | 21.9 | 3.3 | 0.8 | 0.1 | -0.6 | / | /
C=CCn1c(SCC(=O)NC(=O)Cc2ccccc2)nnc1-c1ccccc1F | / | / | / | / | -0.8 | 0.2 | / | /
COc1ccc(CCNC(=O)C(=O)NCC2OCCN2S(=O)(=O)c2ccc(Cl)cc2)cc1OC (centres undefined) | -15.4 | / | / | -3.2 | 0.9 | -0.8 | / | /
COc1ccc2c(c1)CCc1c(C(=O)NCCc3ccc(OC)c(OC)c3)noc1-2 | -4.8 | 2.8 | -4.4 | -5.3 | -0.4 | -2.5 | / | /
CCCn1c(/C=C/c2ccccc2)nc2ccccc21 | 8.8 | 53.4 | -8.7 | 11.7 | 3.0 | 8.5 | / | /
Clc1ccc(N=c2ssnc2Cl)nc1 | 1.9 | 103.2* | 5.6 | 38.7* | 6.6 | 12.6 | 23.5 | -4.5
CC(=O)Nc1ccccc1NC(=O)C/C(C)=N/NC(=O)c1ccccn1 | -5.7 | -6.8 | 4.3 | 40.6* | -1.1 | 0.9 | -39.3 | -5.0
O=c1c2ccccc2c(/C=N/n2cnnc2)c(O)n1-c1ccccc1 | 8.9 | 18.4 | 0.9 | 65.0* | 0.6 | -4.1 | 72.1* | 0.5
S=C1NCCOCCOCCNC(=S)N2CCOCCOCCN1CCOCCOCC2 | -1.6 | 19.8 | -0.7 | 5.3 | 1.5 | 1.5 | / | /
O=C(CCC(=O)N1CCN(c2ccc(O)cc2)CC1)c1cccs1 | 20.3 | -1.1 | 3.1 | 52.6* | 2.2 | -2.7 | -18.1 | -29.2
O=C(CN(Cc1ccccc1F)C(=O)c1csnn1)NCc1ccc2c(c1)OCO2 | 5.7 | / | / | 2.1 | 0.3 | -3.6 | / | /
O=C(COc1ccc([N+](=O)[O-])cc1)Nn1cnnc1 | -3.8 | -43.1 | 6.6 | 41.3* | 1.5 | -2.4 | -19.5 | -0.6
COc1ccccc1CNC(=O)C1CCN(S(=O)(=O)c2ccc3c(c2)NC(=O)CO3)CC1 | 21.5 | / | / | 13.4 | 0.8 | -1.4 | / | /
COc1ccc(NC2CC(=O)N(C(C)C)C2=O)cc1 (centres undefined) | 10.7 | 10.6 | -5.7 | -2.5 | 3.9 | -1.7 | / | /
CC1C(=O)N(C)C(=O)c2nc[nH]c21 (centres undefined) | / | 1.2 | / | / | / | / | / | /
Cc1ccc2c(c1)Oc1ccc([N+](=O)[O-])cc1C(=O)N2 | -5.3 | -9.2 | 0.7 | -6.2 | -1.1 | 0.1 | / | /
CCOC(=O)c1c(N)sc2c1C1CCN2CC1 | -7.2 | 15.1 | 6.7 | 50.3* | -0.5 | -2.5 | 10.3 | 2.9
COC(=O)CN(n1cnnc1)S(=O)(=O)c1ccccc1Cl | 15.0 | 3.1 | 4.8 | 87.0* | 1.2 | 0.1 | 77.3* | -4.9
